Measurements published in ChEMBL document CHEMBL1151206, “Glycosidase-inhibiting pyrrolidines and pyrrolizidines with a long side chain in Scilla peruviana” (J Nat Prod, 2004).

Biological target: not listed separately
Assay: Inhibition of rice alpha-glucosidase by spectrophotometry
Parameters: species or system Oryza sativa
`CC(O)[C@@H](O)[C@H]1N[C@H](CO)[C@@H](O)[C@@H]1O` (some centres not stated) showed an IC50 of 650 µM. `CC(O)C[C@H]1N[C@H](CO)[C@@H](O)[C@@H]1O` (some centres not stated) gave an IC50 of 210 µM. For `CC(O)CC(O)[C@@H]1CC[C@@H]2[C@H](O)[C@H](O)[C@@H](CO)N21` (some centres not stated), the IC50 was 300 µM.

Tested on: maltase-glucoamylase (Rattus norvegicus)
Assay: Inhibition of rat intestinal maltase at 1000 uM by spectrophotometry
For `CC(O)[C@@H](O)[C@H]1N[C@H](CO)[C@@H](O)[C@@H]1O` (some centres not stated), the inhibition was under 50%.

Tested on: Penicillium decumbens
Assay: Inhibition of Penicillium decumbens alpha-L-rhamnosidase at 1000 uM by spectrophotometry
Method in brief: (§1)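 Commercial enzymes (P. decumbens alpha-L-rhamnosidase at pH 4.5, bovine epididymis alpha-L-fucosidase at pH 5.5, coffee bean alpha-galactosidase at pH 6.5) were incubated with 2 mM p-nitrophenyl glycoside in a 1 mL reaction. The reaction was stopped with 2 mL of 400 mM Na2CO3 and p-nitrophenol was read at 400 nm.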
`CC(O)[C@@H](O)[C@H]1N[C@H](CO)[C@@H](O)[C@@H]1O` (some centres not stated) gave an inhibition of under 50%. With `CC(O)C[C@H]1N[C@H](CO)[C@@H](O)[C@@H]1O` (some centres not stated) the inhibition was under 50%.

Biological target: not listed separately
Assay: Inhibition of rat epididymis alpha-mannosidase by spectrophotometry
Method in brief: (§2)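 Substrate was the matching p-nitrophenyl glycoside at 2 mM. Penicillium decumbens α-L-rhamnosidase was run at pH 4.5. α-Mannosidase came from purified rat epididymal fluid and was run at pH 5.2. Reactions were stopped with 400 mM Na2CO3, and released p-nitrophenol was read at 400 nm.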
`CC(O)CC(O)[C@@H]1CC[C@@H]2[C@H](O)[C@H](O)[C@@H](CO)N21` (some centres not stated) showed an IC50 of 680 µM.

Biological target: T1, Beta-mannosidase (Rattus norvegicus, UniProt Q4FZV0)
T1 sequence (Q4FZV0 whole entry): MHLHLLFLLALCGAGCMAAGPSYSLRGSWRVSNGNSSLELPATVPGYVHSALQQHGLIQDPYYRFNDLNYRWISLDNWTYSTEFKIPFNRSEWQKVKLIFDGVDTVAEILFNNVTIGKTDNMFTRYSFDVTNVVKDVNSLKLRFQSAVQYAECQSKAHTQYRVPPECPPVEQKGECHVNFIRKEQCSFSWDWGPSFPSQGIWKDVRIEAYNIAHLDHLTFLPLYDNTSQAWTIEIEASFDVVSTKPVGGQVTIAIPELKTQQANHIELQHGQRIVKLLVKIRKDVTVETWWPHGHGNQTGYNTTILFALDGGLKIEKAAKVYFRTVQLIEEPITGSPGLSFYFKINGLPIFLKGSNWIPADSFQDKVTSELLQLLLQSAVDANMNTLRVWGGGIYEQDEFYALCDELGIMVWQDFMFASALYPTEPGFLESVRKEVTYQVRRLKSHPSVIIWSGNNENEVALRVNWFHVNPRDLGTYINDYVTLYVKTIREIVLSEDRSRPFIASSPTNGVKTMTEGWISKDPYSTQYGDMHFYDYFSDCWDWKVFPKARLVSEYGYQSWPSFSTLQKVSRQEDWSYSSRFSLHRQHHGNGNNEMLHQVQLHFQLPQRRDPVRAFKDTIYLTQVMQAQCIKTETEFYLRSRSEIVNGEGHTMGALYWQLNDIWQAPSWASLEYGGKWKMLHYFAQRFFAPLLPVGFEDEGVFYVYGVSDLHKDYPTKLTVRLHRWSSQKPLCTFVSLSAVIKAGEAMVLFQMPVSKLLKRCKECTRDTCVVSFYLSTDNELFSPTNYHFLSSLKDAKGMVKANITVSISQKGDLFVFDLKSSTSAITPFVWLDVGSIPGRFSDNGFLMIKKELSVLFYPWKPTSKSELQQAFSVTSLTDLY
Assay: Inhibition of rat epididymis beta-mannosidase by spectrophotometry
Method in brief: (§3)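 Enzyme source was rat epididymal fluid purified from epididymis, assayed at pH 5.2 with 2 mM of the relevant p-nitrophenyl glycoside in a 1 mL reaction. The reaction was stopped with 2 mL of 400 mM Na2CO3 and p-nitrophenol was measured at 400 nm.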
`CC(O)[C@@H](O)[C@H]1N[C@H](CO)[C@@H](O)[C@@H]1O` (some centres not stated) gave an IC50 of 150 µM. With `CC(O)C[C@H]1N[C@H](CO)[C@@H](O)[C@@H]1O` (some centres not stated) the IC50 was 610 µM.

Biological target: not listed separately
Assay: Inhibition of Caldocellum saccharolyticum beta-glucosidase by spectrophotometry
Parameters: species or system Caldicellulosiruptor saccharolyticus
Method in brief: (§4)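 Commercial enzyme assayed with the matching p-nitrophenyl glycoside (2 mM) in a 1 mL reaction, at pH 5.0 for the C. saccharolyticum and almond beta-glucosidases, pH 6.8 for bovine liver beta-galactosidase and pH 6.8 for yeast alpha-glucosidase. The reaction was stopped with 2 mL of 400 mM Na2CO3 and released p-nitrophenol was read at 400 nm. IC50 was determined.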
Compound `CC(O)[C@@H](O)[C@H]1N[C@H](CO)[C@@H](O)[C@@H]1O` (some centres not stated) has an IC50 of 20 µM. In the case of `CC(O)C[C@H]1N[C@H](CO)[C@@H](O)[C@@H]1O` (some centres not stated), the IC50 is reported as 700 µM. `CC(O)CC(O)[C@@H]1CC[C@@H]2[C@H](O)[C@H](O)[C@@H](CO)N21` (some centres not stated) gave an IC50 of 5.1 µM.

Biological target: T2, Lysosomal acid glucosylceramidase (Homo sapiens) (UniProt P04062)
T2 sequence (whole entry): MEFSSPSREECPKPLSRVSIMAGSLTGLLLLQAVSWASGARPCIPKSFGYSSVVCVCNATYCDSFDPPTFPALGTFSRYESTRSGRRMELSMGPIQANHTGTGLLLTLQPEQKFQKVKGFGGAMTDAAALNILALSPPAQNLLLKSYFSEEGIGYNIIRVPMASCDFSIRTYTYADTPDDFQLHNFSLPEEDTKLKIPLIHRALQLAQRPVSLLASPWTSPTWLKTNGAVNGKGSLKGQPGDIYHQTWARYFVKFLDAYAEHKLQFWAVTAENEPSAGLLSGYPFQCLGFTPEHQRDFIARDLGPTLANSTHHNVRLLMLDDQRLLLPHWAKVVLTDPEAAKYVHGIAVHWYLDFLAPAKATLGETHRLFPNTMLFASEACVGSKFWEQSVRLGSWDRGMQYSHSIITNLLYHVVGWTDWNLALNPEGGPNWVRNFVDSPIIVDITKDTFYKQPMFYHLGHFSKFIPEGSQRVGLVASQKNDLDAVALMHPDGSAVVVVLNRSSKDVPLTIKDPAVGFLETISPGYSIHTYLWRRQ
Assay: Inhibition of human placental beta-glucocerebrosidase at 1000 uM by spectrophotometry
For `CC(O)[C@@H](O)[C@H]1N[C@H](CO)[C@@H](O)[C@@H]1O` (some centres not stated), the inhibition was under 50%. Work on `CC(O)C[C@H]1N[C@H](CO)[C@@H](O)[C@@H]1O` (some centres not stated) yielded an inhibition of under 50%. For `CC(O)CC(O)[C@@H]1CC[C@@H]2[C@H](O)[C@H](O)[C@@H](CO)N21` (some centres not stated), the inhibition was under 50%.

Biological target: T3, Tissue alpha-L-fucosidase (Bos taurus) (UniProt Q2KIM0)
T3 sequence (whole entry): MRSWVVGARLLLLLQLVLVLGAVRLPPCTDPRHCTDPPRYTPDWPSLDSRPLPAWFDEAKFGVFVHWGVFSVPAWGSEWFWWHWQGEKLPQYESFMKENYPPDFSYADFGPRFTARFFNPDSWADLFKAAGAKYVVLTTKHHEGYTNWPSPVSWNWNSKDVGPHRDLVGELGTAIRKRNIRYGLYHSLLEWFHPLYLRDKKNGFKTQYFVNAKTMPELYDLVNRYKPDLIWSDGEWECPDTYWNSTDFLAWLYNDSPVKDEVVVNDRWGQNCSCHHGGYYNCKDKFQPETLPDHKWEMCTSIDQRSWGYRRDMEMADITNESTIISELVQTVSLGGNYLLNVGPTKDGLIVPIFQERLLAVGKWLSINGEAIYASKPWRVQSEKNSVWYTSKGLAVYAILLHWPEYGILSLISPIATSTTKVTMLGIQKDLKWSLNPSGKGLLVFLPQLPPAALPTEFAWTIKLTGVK
Assay: Inhibition of bovine epididymis alpha-L-fucosidase at 1000 uM by spectrophotometry
Method in brief: as §1
Compound `CC(O)[C@@H](O)[C@H]1N[C@H](CO)[C@@H](O)[C@@H]1O` (some centres not stated) has an inhibition of under 50%. Compound `CC(O)C[C@H]1N[C@H](CO)[C@@H](O)[C@@H]1O` (some centres not stated) has an inhibition of under 50%. Work on `CC(O)CC(O)[C@@H]1CC[C@@H]2[C@H](O)[C@H](O)[C@@H](CO)N21` (some centres not stated) yielded an inhibition of under 50%.

Biological target: T4, Beta-galactosidase (Bos taurus, UniProt Q58D55)
T4 sequence (Q58D55 whole entry): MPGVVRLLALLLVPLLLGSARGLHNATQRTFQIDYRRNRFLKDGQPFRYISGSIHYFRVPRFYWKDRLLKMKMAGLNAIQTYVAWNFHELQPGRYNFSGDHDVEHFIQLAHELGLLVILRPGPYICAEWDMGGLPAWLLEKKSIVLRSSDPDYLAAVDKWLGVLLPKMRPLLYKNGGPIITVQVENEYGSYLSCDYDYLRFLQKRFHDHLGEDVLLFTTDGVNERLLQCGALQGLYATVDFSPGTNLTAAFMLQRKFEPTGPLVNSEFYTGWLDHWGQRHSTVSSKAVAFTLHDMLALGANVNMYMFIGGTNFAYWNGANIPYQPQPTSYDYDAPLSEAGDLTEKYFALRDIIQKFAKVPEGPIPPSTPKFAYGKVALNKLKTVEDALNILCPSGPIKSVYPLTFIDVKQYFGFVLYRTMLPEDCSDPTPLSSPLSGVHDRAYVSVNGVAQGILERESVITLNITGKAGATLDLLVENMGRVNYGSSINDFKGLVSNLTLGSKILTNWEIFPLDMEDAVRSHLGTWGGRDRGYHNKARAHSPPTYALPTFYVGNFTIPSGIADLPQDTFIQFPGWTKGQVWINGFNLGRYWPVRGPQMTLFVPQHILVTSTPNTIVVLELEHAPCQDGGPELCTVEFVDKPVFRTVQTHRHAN
Assay: Inhibition of bovine liver beta-galactosidase by spectrophotometry
Method in brief: as §4
`CC(O)[C@@H](O)[C@H]1N[C@H](CO)[C@@H](O)[C@@H]1O` (some centres not stated) showed an IC50 of 130 µM. Work on `CC(O)C[C@H]1N[C@H](CO)[C@@H](O)[C@@H]1O` (some centres not stated) yielded an IC50 of 260 µM. In the case of `CC(O)CC(O)[C@@H]1CC[C@@H]2[C@H](O)[C@H](O)[C@@H](CO)N21` (some centres not stated), the IC50 is reported as 830 µM.

Biological target: not listed separately
Assay: Inhibition of Penicillium decumbens alpha-L-rhamnosidase by spectrophotometry
Method in brief: as §2
Work on `CC(O)CC(O)[C@@H]1CC[C@@H]2[C@H](O)[C@H](O)[C@@H](CO)N21` (some centres not stated) yielded an IC50 of 180 µM.

Species on record: Rattus norvegicus
Assay: Inhibition of rat epididymis alpha-mannosidase at 1000 uM by spectrophotometry
Method in brief: as §3
Work on `CC(O)[C@@H](O)[C@H]1N[C@H](CO)[C@@H](O)[C@@H]1O` (some centres not stated) yielded an inhibition of under 50%. Compound `CC(O)C[C@H]1N[C@H](CO)[C@@H](O)[C@@H]1O` (some centres not stated) has an inhibition of under 50%.

Biological target: T5, Beta-mannosidase (Rattus norvegicus) (UniProt Q4FZV0)
T5 sequence (whole entry): T1 sequence (Q4FZV0 whole entry)
Assay: Inhibition of rat epididymis beta-mannosidase at 1000 uM by spectrophotometry
In the case of `CC(O)CC(O)[C@@H]1CC[C@@H]2[C@H](O)[C@H](O)[C@@H](CO)N21` (some centres not stated), the inhibition is reported as under 50%.

Biological target: not listed separately
Assay: Inhibition of yeast alpha-glucosidase by spectrophotometry
Parameters: species or system Saccharomyces cerevisiae
Method in brief: as §4
With `CC(O)[C@@H](O)[C@H]1N[C@H](CO)[C@@H](O)[C@@H]1O` (some centres not stated) the IC50 was 630 µM. For `CC(O)C[C@H]1N[C@H](CO)[C@@H](O)[C@@H]1O` (some centres not stated), the IC50 was 100 µM. `CC(O)CC(O)[C@@H]1CC[C@@H]2[C@H](O)[C@H](O)[C@@H](CO)N21` (some centres not stated) gave an IC50 of 3.6 µM.

Biological target: not listed separately
Assay: Inhibition of almond beta-glucosidase by spectrophotometry
Parameters: species or system Prunus dulcis
Method in brief: as §4
`CC(O)[C@@H](O)[C@H]1N[C@H](CO)[C@@H](O)[C@@H]1O` (some centres not stated) gave an IC50 of 120 µM. `CC(O)CC(O)[C@@H]1CC[C@@H]2[C@H](O)[C@H](O)[C@@H](CO)N21` (some centres not stated) showed an IC50 of 9.5 µM.

Biological target: Alpha-galactosidase (Coffea arabica) (UniProt Q42656)
Sequence (Q42656 16-378 limits assumed): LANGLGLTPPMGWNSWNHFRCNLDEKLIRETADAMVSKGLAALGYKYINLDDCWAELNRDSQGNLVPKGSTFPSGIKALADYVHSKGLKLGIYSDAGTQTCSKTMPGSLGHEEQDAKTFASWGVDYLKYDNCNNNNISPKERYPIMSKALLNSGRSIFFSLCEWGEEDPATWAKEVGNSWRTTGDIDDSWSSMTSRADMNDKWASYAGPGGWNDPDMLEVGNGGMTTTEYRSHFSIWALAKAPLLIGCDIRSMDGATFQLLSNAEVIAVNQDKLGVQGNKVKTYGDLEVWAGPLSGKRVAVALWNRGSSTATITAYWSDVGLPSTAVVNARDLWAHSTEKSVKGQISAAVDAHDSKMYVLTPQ
Assay: Inhibition of coffee bean alpha-galactosidase at 1000 uM by spectrophotometry
Method in brief: as §1
Work on `CC(O)[C@@H](O)[C@H]1N[C@H](CO)[C@@H](O)[C@@H]1O` (some centres not stated) yielded an inhibition of under 50%. `CC(O)C[C@H]1N[C@H](CO)[C@@H](O)[C@@H]1O` (some centres not stated) showed an inhibition of under 50%. In the case of `CC(O)CC(O)[C@@H]1CC[C@@H]2[C@H](O)[C@H](O)[C@@H](CO)N21` (some centres not stated), the inhibition is reported as under 50%.

Species on record: Rattus norvegicus
Assay: Inhibition of rat epididymis beta-galactosidase at 1000 uM by spectrophotometry
Method in brief: as §3
Compound `CC(O)[C@@H](O)[C@H]1N[C@H](CO)[C@@H](O)[C@@H]1O` (some centres not stated) has an inhibition of under 50%. Compound `CC(O)C[C@H]1N[C@H](CO)[C@@H](O)[C@@H]1O` (some centres not stated) has an inhibition of under 50%. For `CC(O)CC(O)[C@@H]1CC[C@@H]2[C@H](O)[C@H](O)[C@@H](CO)N21` (some centres not stated), the inhibition was under 50%.

Tested on: Prunus dulcis
Assay: Inhibition of almond beta-glucosidase at 1000 uM by spectrophotometry
For `CC(O)C[C@H]1N[C@H](CO)[C@@H](O)[C@@H]1O` (some centres not stated), the inhibition was under 50%.
